The source of these data is ChEMBL document CHEMBL1155302, “Crystal structure, antitumour and antimetastatic activities of disubstituted fused 1,2,4-triazinones” (Bioorg Med Chem Lett, 2009).

The nature of data set [1]: Cytotoxicity against human HSF cells assessed as cell viability at 50 uM after 24 hrs by MTT assay relative to control. The data set is classed as cell-based. The conditions noted are these: read-out: Activity. The gist of the method:
(§1)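 Primary skin fibroblasts were obtained by trypsinizing a healthy forearm skin fragment and grown in DMEM with 10% FBS, penicillin and streptomycin at 37 °C, 5% CO2. Cells were plated at 1 × 10⁵ per well to confluence, then exposed for 24 h to 1, 50 or 100 µM compound diluted from DMSO. MTT viability was read at 570 nm as % of medium control, mean SD of at least three independent measurements.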
Background: Tetrazolium dyes change colour on reduction, which living cells bring about.

Data set [2] has as its system RPMI-8226. Put plainly: Antitumor activity against human RPMI8226 cells assessed as cell viability at 100 uM after 24 hrs by MTT assay relative to control. The conditions noted are these: RPMI-8226, 24 h, read-out: Activity. The data set is classed as functional. The gist of the method: (§2)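 RPMI 8226 peripheral blood myeloma cells were treated with 1, 50 or 100 µM compound (DMSO stock diluted into medium) for 24 h. Viability was measured by MTT reduction (SDI test), with solubilized formazan read at 570 nm. Results are % of medium-alone control, mean SD of at least three independent measurements.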

A short description of data set [3]: Cytotoxicity against human HSF cells assessed as cell viability at 1 uM after 24 hrs by MTT assay relative to control. The data set is classed as cell-based. The conditions noted are these: read-out: Activity. The gist of the method:
as §1

Data set [4] can be described thus: Antimetastatic activity against human HeLaB cells assessed as inhibition of cell motility at 25 uM after 24 hrs relative to control. The data set is classed as functional. Further details: scale not given: the % may be the effect or the level left. The gist of the method:
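HeLa B cervix carcinoma cells were exposed to 25 µM compound or to culture medium alone for 24 h in a wound-migration (cell motility) assay. Cells migrating into the wound area were scored, and motility was expressed as % of the medium-only control (100%).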

For data set [5], the system named is RPMI-8226. Put plainly: Antitumor activity against human RPMI8226 cells assessed as cell viability at 1 uM after 24 hrs by MTT assay relative to control. The data set is classed as functional. The conditions noted are these: RPMI-8226, 24 h, read-out: Activity. The gist of the method: as §2
The nature of data set [6]: Cytotoxicity against human HSF cells assessed as cell viability at 100 uM after 24 hrs by MTT assay relative to control. The data set is classed as cell-based. The conditions noted are these: read-out: Activity. The gist of the method:
as §1

The subject of data set [7] is RPMI-8226. Put plainly: Antitumor activity against human RPMI8226 cells assessed as cell viability at 50 uM after 24 hrs by MTT assay relative to control. The data set is classed as functional. The conditions noted are these: RPMI-8226, 24 h, read-out: Activity. The gist of the method:
as §2

Consider `O=c1c(-c2ccccc2)nnc2n1CCN2c1ccccc1Cl`, for which the viability at 24 h, 50 µM in data set [1] came out at 104%. Also, the viability at 100 µM in the data set with RPMI-8226 [2] was 101%. Also, the viability at 24 h, 1 µM in data set [3] was determined as 108%. For the same compound, the Activity in data set [4] is listed as 59%. In the data set on RPMI-8226 [5], the viability at 1 µM was 103%. Besides, the viability at 24 h, 100 µM in data set [6] is 104%. The viability at 50 µM with RPMI-8226 [7] was 103%.

As to `COc1ccc(N2CCn3c2nnc(-c2ccccc2)c3=O)cc1`, in data set [1], the viability at 24 h, 50 µM is 64%. The viability at 100 µM in the data set with RPMI-8226 [2] turned out to be 43%. Moreover, in data set [3], the viability at 24 h, 1 µM stood at 88%. In addition, in data set [4], the Activity is on record as 59%. For the same compound, in the data set with RPMI-8226 [5], the viability at 1 µM was 106%. Also, the viability at 24 h, 100 µM in data set [6] turned out to be 73%. Also, the viability at 50 µM in the data set with RPMI-8226 [7] was determined as 57%.

On to `O=c1c(-c2ccccc2)nnc2n1CCN2c1cc(Cl)ccc1Cl`, for which the viability at 24 h, 50 µM in data set [1] stood at 31%. Also, the viability at 100 µM in the data set with RPMI-8226 [2] was 41%. The viability at 24 h, 1 µM in data set [3] is 87%. Moreover, the Activity in data set [4] stood at 103%. Also, the viability at 1 µM in the data set on RPMI-8226 [5] was 109%. For the same compound, the viability at 24 h, 100 µM in data set [6] is 17%. The viability at 50 µM with RPMI-8226 [7] came to 43%.

As for `O=c1c(-c2ccccc2)nnc2n1CCN2c1cccc(Cl)c1`, the viability at 24 h, 50 µM in data set [1] amounted to 85%. The viability at 100 µM in the data set on RPMI-8226 [2] amounted to 60%. In addition, the viability at 24 h, 1 µM in data set [3] worked out at 108%. In data set [4], the Activity turned out to be 52%. The viability at 1 µM with RPMI-8226 [5] turned out to be 105%. The viability at 24 h, 100 µM in data set [6] was found to be 88%. The viability at 50 µM in the data set on RPMI-8226 [7] turned out to be 70%.

Regarding `O=c1c(-c2ccccc2)nnc2n1CCN2c1ccc(Cl)cc1`, in data set [1], the viability at 24 h, 50 µM worked out at 96%. Besides, in the data set on RPMI-8226 [2], the viability at 100 µM amounted to 39%. Moreover, the viability at 24 h, 1 µM in data set [3] was 104%. In addition, the Activity in data set [4] worked out at 50%. Further, in the data set with RPMI-8226 [5], the viability at 1 µM came to 101%. Besides, the viability at 24 h, 100 µM in data set [6] was 102%. Further, in the data set with RPMI-8226 [7], the viability at 50 µM amounted to 56%.

`O=c1c(-c2ccccc2)nnc2n1CCN2c1ccc(Cl)c(Cl)c1`: in data set [1], the viability at 24 h, 50 µM is 48%. Further, the viability at 100 µM with RPMI-8226 [2] came to 58%. In data set [3], the viability at 24 h, 1 µM is 93%. Further, the Activity in data set [4] is reported as 90%. Moreover, the viability at 1 µM in the data set with RPMI-8226 [5] came to 108%. Also, the viability at 24 h, 100 µM in data set [6] worked out at 47%. Also, the viability at 50 µM with RPMI-8226 [7] stood at 69%.

On to `Cc1cccc(N2CCn3c2nnc(-c2ccccc2)c3=O)c1`, for which the viability at 24 h, 50 µM in data set [1] is 94%. In addition, in the data set on RPMI-8226 [2], the viability at 100 µM is 71%. The viability at 24 h, 1 µM in data set [3] amounted to 100%. Moreover, the Activity in data set [4] is reported as 68%. In the data set with RPMI-8226 [5], the viability at 1 µM worked out at 107%. Also, the viability at 24 h, 100 µM in data set [6] was determined as 88%. Besides, the viability at 50 µM with RPMI-8226 [7] worked out at 79%.
